Laboratory results: ChEMBL document CHEMBL3102734, “Inhibition of LOX by flavonoids: a structure-activity relationship study” (Eur J Med Chem, 2014)
The source made the active and inactive calls. The calls are words filed in the database; no cut-off is given here.

Columns and labels:
[1] = target: T1, Polyunsaturated fatty acid 5-lipoxygenase (Homo sapiens) (UniProt P09917); assay: Inhibition of 5-LOX-mediated LTB4 production in human neutrophils using arachidonic acid as substrate at 40 uM preincubated for 10 mins followed by substrate addition measured after 8 mins by enzyme immunoassay relative to control
T1 sequence (whole entry): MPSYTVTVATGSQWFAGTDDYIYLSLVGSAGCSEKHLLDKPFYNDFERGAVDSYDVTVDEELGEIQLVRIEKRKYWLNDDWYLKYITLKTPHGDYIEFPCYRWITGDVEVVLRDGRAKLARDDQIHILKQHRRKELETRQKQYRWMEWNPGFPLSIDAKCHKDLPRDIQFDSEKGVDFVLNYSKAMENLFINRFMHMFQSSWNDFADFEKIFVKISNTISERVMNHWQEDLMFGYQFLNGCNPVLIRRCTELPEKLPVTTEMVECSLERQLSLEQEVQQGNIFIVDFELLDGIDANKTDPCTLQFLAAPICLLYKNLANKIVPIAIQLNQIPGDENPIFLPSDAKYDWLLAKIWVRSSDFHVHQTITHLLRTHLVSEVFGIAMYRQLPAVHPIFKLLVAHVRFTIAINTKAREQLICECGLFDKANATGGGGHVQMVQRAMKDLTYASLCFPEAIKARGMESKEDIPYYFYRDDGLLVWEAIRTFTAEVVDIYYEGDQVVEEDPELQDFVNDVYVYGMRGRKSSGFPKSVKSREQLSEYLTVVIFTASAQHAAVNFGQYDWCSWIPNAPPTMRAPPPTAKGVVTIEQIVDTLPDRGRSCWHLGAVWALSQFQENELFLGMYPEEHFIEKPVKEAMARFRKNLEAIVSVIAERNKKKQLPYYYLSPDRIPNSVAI
Method in brief: (§1)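 Isolated human neutrophils held in HBSS on ice; viability checked by trypan blue. Cells at 3.5×10^6 cells/mL equilibrated 10 min at 37 °C. Flavonoids (0.15–40 μM) pre-incubated 10 min, then A23187 (5 μM) plus arachidonic acid (10 μg/mL) added for 8 min. Stopped with cold methanol and centrifuged 13,000 g, 1 min, 4 °C. LTB4 measured by EIA and expressed as % inhibition of control. NDGA (1 μM) positive control. At least three experiments.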

[2] = target: T2, Seed linoleate 13S-lipoxygenase-1 (Glycine max, UniProt P08170); assay: Uncompetitive inhibition of soybean LOX-1 using linoleic acid as substrate preincubated for 5 mins followed by substrate addition by Lineweaver-Burk plot analysis
T2 sequence (P08170 whole entry): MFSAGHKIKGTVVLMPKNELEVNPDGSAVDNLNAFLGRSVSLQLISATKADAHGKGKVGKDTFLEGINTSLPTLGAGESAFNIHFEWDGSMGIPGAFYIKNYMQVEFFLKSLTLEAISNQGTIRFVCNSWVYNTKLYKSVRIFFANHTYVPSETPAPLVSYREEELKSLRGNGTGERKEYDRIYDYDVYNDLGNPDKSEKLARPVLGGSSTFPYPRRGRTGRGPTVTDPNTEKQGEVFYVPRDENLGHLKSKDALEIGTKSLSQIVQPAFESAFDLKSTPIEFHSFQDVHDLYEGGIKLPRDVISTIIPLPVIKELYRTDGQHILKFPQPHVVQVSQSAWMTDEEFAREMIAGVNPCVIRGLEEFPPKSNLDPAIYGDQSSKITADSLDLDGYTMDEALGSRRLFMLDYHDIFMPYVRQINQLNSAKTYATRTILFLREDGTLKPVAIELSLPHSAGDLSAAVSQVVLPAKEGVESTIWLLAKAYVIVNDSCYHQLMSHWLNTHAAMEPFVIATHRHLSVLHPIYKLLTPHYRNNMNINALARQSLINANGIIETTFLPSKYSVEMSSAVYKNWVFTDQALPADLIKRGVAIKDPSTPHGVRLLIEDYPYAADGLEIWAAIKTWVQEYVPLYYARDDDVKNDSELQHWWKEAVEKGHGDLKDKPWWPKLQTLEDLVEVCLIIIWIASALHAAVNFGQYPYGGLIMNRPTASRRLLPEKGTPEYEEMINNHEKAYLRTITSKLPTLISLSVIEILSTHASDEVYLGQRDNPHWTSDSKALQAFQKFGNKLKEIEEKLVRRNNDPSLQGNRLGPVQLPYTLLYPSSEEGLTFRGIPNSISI
Method in brief: (§2)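 Soybean LOX-1 (supplied lyophilized) kinetic assay. Enzyme pre-incubated with inhibitor 5 min, then linoleic acid added. Readings every 30 s for 10 min; rate taken as the 0–3 min slope. Three inhibitor concentrations tested against three substrate concentrations. Inhibition type assigned by nonlinear Michaelis–Menten fitting and Lineweaver–Burk plots. At least four experiments, each in triplicate.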

[3] = target: T3, Seed linoleate 13S-lipoxygenase-1 (Glycine max) (UniProt P08170); assay: Binding affinity to soybean LOX-1 at 1248 uM by STD-[1H] NMR spectroscopic analysis
T3 sequence (whole entry): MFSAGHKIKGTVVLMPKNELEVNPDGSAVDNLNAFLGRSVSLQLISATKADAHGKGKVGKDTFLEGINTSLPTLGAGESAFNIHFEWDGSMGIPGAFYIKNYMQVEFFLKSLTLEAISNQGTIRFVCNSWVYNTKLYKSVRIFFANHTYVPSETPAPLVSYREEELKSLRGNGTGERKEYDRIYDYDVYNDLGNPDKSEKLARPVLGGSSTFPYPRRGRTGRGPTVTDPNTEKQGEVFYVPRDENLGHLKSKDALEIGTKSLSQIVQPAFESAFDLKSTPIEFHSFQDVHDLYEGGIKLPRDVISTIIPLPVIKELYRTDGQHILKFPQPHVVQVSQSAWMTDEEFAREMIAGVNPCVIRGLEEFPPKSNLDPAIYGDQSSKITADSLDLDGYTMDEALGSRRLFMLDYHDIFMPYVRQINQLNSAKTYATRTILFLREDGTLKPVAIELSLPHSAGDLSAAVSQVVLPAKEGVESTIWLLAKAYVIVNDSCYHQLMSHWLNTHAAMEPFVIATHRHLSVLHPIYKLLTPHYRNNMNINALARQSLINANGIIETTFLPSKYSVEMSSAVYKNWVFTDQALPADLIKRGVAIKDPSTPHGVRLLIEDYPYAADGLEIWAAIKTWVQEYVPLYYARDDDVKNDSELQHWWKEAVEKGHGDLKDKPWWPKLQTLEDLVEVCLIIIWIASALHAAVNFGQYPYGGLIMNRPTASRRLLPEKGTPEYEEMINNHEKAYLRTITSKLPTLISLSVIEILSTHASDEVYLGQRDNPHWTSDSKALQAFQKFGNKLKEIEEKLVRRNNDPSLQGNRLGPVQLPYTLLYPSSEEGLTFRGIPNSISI
Method in brief: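 STD-1H NMR at 37 °C, 600 MHz, cryoprobe. Lyophilized soybean LOX-1 in Tris buffer (20 mM Tris, 7 mM (NH4)2SO4, 3.5 mM MgCl2, 0.3 mM DTT in D2O, pH 9.0). Ligand added from a 16.6 mM DMSO-d6 stock. Final concentrations: LOX 4 μM, ligand 1248 μM, ratio 300:1. On-resonance saturation at 1.0 ppm; off-resonance reference at 20000 Hz.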

[4] = target: T2, Seed linoleate 13S-lipoxygenase-1; assay: Mixed noncompetitive type inhibition of soybean LOX-1 using linoleic acid as substrate preincubated for 5 mins followed by substrate addition by Lineweaver-Burk plot analysis
Method in brief: as §2, with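 “added. Conversion to the cis,trans-hydroperoxide followed at 234 nm at 30 °C with continuous soft shaking.” for “added.”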

[5] = target: T4, Polyunsaturated fatty acid 5-lipoxygenase (Homo sapiens, UniProt P09917); assay: Inhibition of 5-LOX-mediated LTB4 production in human neutrophils using arachidonic acid as substrate preincubated for 10 mins followed by substrate addition measured after 8 mins by enzyme immunoassay
T4 sequence (P09917 whole entry): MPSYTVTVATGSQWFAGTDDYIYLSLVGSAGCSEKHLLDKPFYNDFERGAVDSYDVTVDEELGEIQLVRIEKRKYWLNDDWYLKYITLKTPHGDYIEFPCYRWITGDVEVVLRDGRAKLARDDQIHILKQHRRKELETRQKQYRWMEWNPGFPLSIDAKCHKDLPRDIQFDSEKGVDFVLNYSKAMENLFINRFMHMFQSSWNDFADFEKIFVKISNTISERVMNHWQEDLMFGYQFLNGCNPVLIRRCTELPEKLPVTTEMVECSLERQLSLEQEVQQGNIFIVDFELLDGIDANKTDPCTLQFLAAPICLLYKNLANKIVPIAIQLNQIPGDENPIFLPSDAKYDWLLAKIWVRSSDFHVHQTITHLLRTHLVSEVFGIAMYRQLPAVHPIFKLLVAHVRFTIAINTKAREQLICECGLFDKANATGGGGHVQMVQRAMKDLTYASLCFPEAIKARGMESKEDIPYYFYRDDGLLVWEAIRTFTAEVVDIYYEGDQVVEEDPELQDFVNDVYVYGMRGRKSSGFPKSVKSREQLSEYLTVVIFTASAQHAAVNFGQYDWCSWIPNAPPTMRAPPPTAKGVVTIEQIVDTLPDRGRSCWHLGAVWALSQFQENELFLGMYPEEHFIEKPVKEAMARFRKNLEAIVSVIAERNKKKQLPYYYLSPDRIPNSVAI
Method in brief: as §1, with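 “blue.” for “blue. Cells at 3.5×10^6 cells/mL equilibrated 10 min at 37 °C.”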

[6] = target: T1, Polyunsaturated fatty acid 5-lipoxygenase (Homo sapiens); assay: Inhibition of 5-LOX-mediated LTB4 production in human neutrophils using arachidonic acid as substrate at 0.15 to 40 uM preincubated for 10 mins followed by substrate addition measured after 8 mins by enzyme immunoassay relative to control; method in brief: as §1

Row | Structure (SMILES) | inhibition [1] [%] | Activity [3] | also measured
1 | COc1cc(-c2cc(=O)c3c(O)cc(O)cc3o2)ccc1O | < 50 | – | –
2 | O=c1cc(-c2ccc(O)cc2)oc2cc(O)ccc12 | < 50 | – | –
3 | O=c1cc(-c2ccccc2)oc2cccc(O)c12 | – | – | inhibition [6]: inactive
4 | O=C1CC(c2ccc(O)c(O)c2)Oc2cc(O)cc(O)c21 (racemic) | 53.4 | – | –
5 | O=c1cc(-c2ccccc2)oc2ccccc12 | < 50 | – | –
6 | O=c1cc(-c2ccc(O)c(O)c2)oc2ccccc12 | – | Active | IC50 [5]: 1.7 µM; Ki [4]: 84.5 µM
7 | O=c1cc(-c2ccccc2)oc2cc(O)ccc12 | 53.1 | – | –

Second part, led by results:

Row | inhibition [1] [%] | Activity [3] | Structure (SMILES) | also measured
8 | 52 | Active | O=c1cc(-c2cccc(O)c2)oc2cc(O)cc(O)c12 | Ki [2]: 95.4 µM
9 | < 50 | Active | O=c1cc(-c2ccccc2)oc2cc(O)cc(O)c12 [CHRYSIN] | Ki [4]: 19.4 µM
10 | 38.4 | – | O=c1cc(-c2ccc(O)cc2)oc2ccccc12 | –
11 | – | Active | O=c1cc(-c2ccc(O)c(O)c2)oc2cc(O)ccc12 | IC50 [5]: 2 µM
12 | 51.4 | – | O=c1cc(-c2cccc(O)c2)oc2cc(O)ccc12 | –
